Source: PubChem
Vif imaging: blocks HIV Vif function. AID 602346. actives 0.35% (n = 340,000). inhibition, % at 7.49 µM. HEK293T cells, Vif self-association by quenched fluorescence, imaging, 24 h; in the data active = inhibition above about 50%, passing the limit was not always enough
PGC1a acetyl inh: modulators of PGC1a acetylation. U2OS PGC1a acetylation, AlphaScreen anti-acetyl-lysine; with virally co-expressed GCN5 acetyltransferase. actives 0.17% (n = 350,000). inhibition, % at 15.6 µM;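 active = every replicate shows inhibition of at least 40%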;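 note: 0% = neutral control wells and 100% = positive control wells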
Cneo AK release: Cryptococcus neoformans lysis via adenylate kinase release; C. neoformans lysis, adenylate kinase release luminescence, 4 h; normalised: neutral wells 0, clomiphene wells 100; lysis activity, % at 15 µM; actives 0.2% (n = 360,000);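 active = mean lysis activity across replicates of at least 80%, whatever share of replicates individually reach that level; inactive = mean lysis activity below 80%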
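Schedule: static 4 h at 37 °C with compound, 1 h detection; system: C. neoformans cells; benchmarks: Clomiphene as positive control; buffer or medium: fresh YPD medium; measure: luminescence rise reflecting yeast cell lysis; measured by: luminescent adenylate kinase detection reagent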
FGF22 binding-1: binders of recombinant human FGF22 by thermal shift | SYPRO orange fluorescence; percent of sucrose octasulfate shift, DMSO zero | activity (Tm shift, normalised), % at 9.99 µM | Q9HCT0 | actives 1.5% (n = 340,000);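 active = mean Tm shift, scaled 0 neutral to 100 positive control, at about 1.3% or above, every replicate too, limit read from the data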
Target sequence (Q9HCT0 whole entry, looked up): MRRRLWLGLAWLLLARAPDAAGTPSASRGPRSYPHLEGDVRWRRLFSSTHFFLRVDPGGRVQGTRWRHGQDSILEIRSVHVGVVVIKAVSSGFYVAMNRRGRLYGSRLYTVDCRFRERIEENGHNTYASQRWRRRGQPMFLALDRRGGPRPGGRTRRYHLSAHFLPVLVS
Ecoli rRNA inh: selective bacterial rRNA inhibition in E. coli; AID 720706; GFP signal change (wild-type ribosome), % (concentration not given with the values); actives 1.6% (n = 350,000); E. coli WT GFP vs humanized-ribosome RFP mutants, fluorescence, 24 h; stronger effect = lower value; DMSO median 0, no signal -100;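 active = significant combined selectivity score with lowered wild-type GFP, culture density cut under 30%, mutant RFP and density less affected; inactive = any of these conditions unmet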
PglD inh: inhibitors of Campylobacter jejuni PglD acetyltransferase; purified PglD enzyme, DTNB colorimetric CoA detection; AID 602405; actives 0.098% (n = 360,000); inhibition, % at 12.5 µM; in the data active = inhibition above about 16%, passing the limit was not always enough
FGF22 binding-2: binds human FGF22 shifting its melting temperature; shares compounds with FGF22 binding-1; recombinant FGF22 thermal shift, SYPRO orange fluorescence; thermal shift activity, °C (ΔTm) at 38 µM; actives 2% (n = 1,000); AID 720646;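 active = fitted rise in melting shift crosses a set limit at or below the top valid dose tested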
TSA no protein: counter-screen for FGF22 binders: compound-only thermal shift, no protein | shares compounds with FGF22 binding-1 | compound-only SYPRO orange thermal shift counter-screen | AC50, µM (doses to about 38 µM) | actives 2% (n = 1,000);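 active = rising signal whose fitted curve reaches the 0.54 level within the top valid dose, showing a melting point, actives reach about 13 µM in these data; inactive = the rest, including activity in the opposite direction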; note: value is where the raw curve crosses a fixed level and not half-maximal
Numbers without * were called inactive; i = inactive; x = not tested or not shown; ! = a repeat was not active; [ ] = remark or other dose. Most compounds without a hit are left out; they make up all but 2.9% or so of the library.

SMILES	Vif imaging	PGC1a acetyl inh	Cneo AK release	FGF22 binding-1	Ecoli rRNA inh	PglD inh	FGF22 binding-2	TSA no protein
COc1ccc(/C=N/N2C(C)CCCC2C)cc1OC (stereo not given)	8	-2	0	38*	11	5	-0.091	i
O=C(COc1ccc2c(c1)oc(=O)c1ccccc12)NC(Cc1ccc(Cl)cc1)C(=O)O (stereo not given)	10	5	1	1.6*	-17	5	0.008	i
CC(C)CC#Cc1cnc2c(c1)C(=O)N([C@@H](C)CO)C[C@H](C)[C@@H](CN(C)Cc1ccccn1)O2	x	-14	6	1.6*	-1	4	0.1	i
Cc1ccc(S(=O)(=O)NC2CCN(Cc3cccc(OCCO)c3)CC2)cc1	x	x	0	0	x	-1	x	x
C[C@H](CO)N1C[C@H](C)[C@H](CN(C)C(=O)Nc2ccc3c(c2)OCO3)Oc2cc(C3=CCCCC3)ccc2S1(=O)=O	x	-17	2	1.6*	-2	0	-0.031	11µM*
COc1ccc(/C=N/NC(=O)c2ccc(NS(=O)(=O)c3cccs3)cc2)cc1	5	3	-3	1.7*	-3	-2	-0.093	i
COc1ccccc1C#Cc1ccc2c(c1)[C@H]1[C@H](CCN1S(=O)(=O)c1ccc(C)cc1)[C@@H](CO)N2	x	-2	x	1	5	x	x	x
C[C@H](CO)N1C[C@H](C)[C@H](CN(C)C(=O)Nc2ccc3c(c2)OCO3)Oc2ccc(NC(=O)c3ccncc3)cc2C1=O	x	-8	-2	0	4	4	x	x
C[C@@H]1CN([C@@H](C)CO)C(=O)c2cccc(NC(=O)C3CCCCC3)c2O[C@H]1CN(C)Cc1ccccc1	x	x	-2	1	-5	2	x	x
O=C(N/N=C/c1ccccc1C(=O)O)c1ccccc1Br	2	-2	0	0	18	-6	x	x
O=C(CCl)Nc1cccc(Oc2cnccn2)c1	1	x	-1	0	10	7	x	x
C[C@H]1CN([C@@H](C)CO)S(=O)(=O)c2ccc(-c3cccc(F)c3)cc2O[C@H]1CN(C)C(=O)Nc1cc(F)ccc1F	x	x	0	1.4*	-9	4	0.17	i
O=C(NC1CCCCC1)N1CC(=O)N2[C@H](C1)[C@@H](c1ccc(-c3cccc(F)c3)cc1)[C@@H]2CO	x	12	x	2.3*	-35	x	-0.042	i
COc1ccc(/C=N/NC(=O)c2cccc([N+](=O)[O-])c2)cc1OC	0	x	x	1.6*	14	x	0.034	i
CCc1cccc(NS(=O)(=O)c2ccc3c(c2)NC(=O)C(C)S3)c1 (stereo not given)	-8	x	-3	1	-53	0	x	x
C/C=C/c1ccccc1[C@@H]1[C@@H](C#N)N(C(C)=O)[C@@H]1CO	x	4	x	1.3*	2	x	-0.004[42 µM]	i
COc1ccc(C#Cc2cnc3c(c2)C(=O)N([C@H](C)CO)C[C@@H](C)[C@@H](CN(C)C(C)=O)O3)cc1	x	8	0	1	0	3	x	x
CC(C)(C)[S@@](=O)N1Cc2cc(C(=O)NCc3ccccc3F)nc(-c3cccc(-c4ccncc4)c3)c2[C@H]1CCO	x	13	-4	1.9*	-6	11	-0.14	i
O=C(Cc1cccc(NC(=O)C2CCN(C(=O)C3CCCC3)CC2)c1)Nc1cccc(C(=O)N2CCCCC2)c1	-1	0	-1	0	-7	2	x	x
CO[C@@H]1CC[C@H]2CCOc3c(C#N)cccc3C(=O)N(C)C[C@@H](OC)[C@@H](C)C(=O)N(C)C[C@H]1O2	x	x	2	0	-3	3	x	x
CC1CN(C(=O)C(C)N2CCN(c3ccccc3Cl)CC2)CC(C)O1 (stereo not given)	0	x	x	17*	12	x	-0.014	i
CO[C@H]1CN(C)C(=O)c2ccc(NS(=O)(=O)c3ccccc3)cc2OC[C@@H](C)N(C)C[C@@H]1C	x	2	x	x	0	x	x	x
O=C(NCC1CCCCC1)c1cccnc1Cl	3	-3	3	1.5*	5	-6	0.23	i
COC12CC(=O)C(C(C)=O)=C(O)C1(C)c1c(O)c(C)c(O)c(C(C)=O)c1O2 (stereo not given)	-1	7	0	1.4*	11	5	0.14	i
C[C@H]1CCCCO[C@@H](CN(C)C(=O)C2CCCCC2)[C@@H](C)CN([C@@H](C)CO)C(=O)c2cc(NC(=O)C3CCCCC3)ccc2O1	x	-16	0	0	-3	1	x	x
SMILES	Vif imaging	PGC1a acetyl inh	Cneo AK release	FGF22 binding-1	Ecoli rRNA inh	PglD inh	FGF22 binding-2	TSA no protein
O=C(NCC[C@H]1CC[C@H](NC(=O)C2CCOCC2)[C@@H](CO)O1)Nc1ccc(Cl)cc1	x	-6	1	1.5*	-3	5	-0.047	i
CC(C)NC(=O)Nc1ccc2c(c1)C(=O)N([C@H](C)CO)C[C@H](C)[C@H](CN(C)C(=O)Nc1cccc3ccccc13)O2	x	3	0	19*	-3	-7	0.15[42 µM]	i
C[C@H](CO)N1C[C@H](C)[C@@H](CN(C)Cc2ccc(C(=O)O)cc2)Oc2c(NC(=O)CCC(F)(F)F)cccc2C1=O	x	x	x	x	-2	x	x	x
CN(C)C(=O)c1ccc(-c2ccc([C@@H]3[C@@H](C#N)N(C(=O)Cc4ccccn4)[C@H]3CO)cc2)cc1	x	-3	0	0	2	1	x	x
O=S(=O)(c1ccc(Cl)cc1)N1c2ccccc2Oc2nc3ccccc3nc21	x	4	4	x	x	4	x	x
COc1ccc(S(=O)(=O)N(C)C[C@@H]2OCCCC[C@@H](C)Oc3ccc(NS(=O)(=O)c4ccccc4)cc3C(=O)N([C@@H](C)CO)C[C@@H]2C)cc1	x	2	0	0	-1	1	x	x
COc1ccc(-n2c(=O)c3ccccc3c3ccccc3c2=O)c(OC)c1	6	x	x	0	13	x	x	x
O=C(CCc1ccc(O)cc1)c1c(O)cc(O)cc1O	-4	x	-1	2.8*	-11	6	0.51	2.9µM*
C[C@@H]1CN([C@H](C)CO)C(=O)c2cc(Br)cnc2O[C@@H]1CN(C)Cc1ccc(F)cc1	-3	8	6	21*!	12	-1	0.098	i
O=C(Cn1cc(COc2ccc(Br)cc2[N+](=O)[O-])nn1)c1ccc(O)cc1	14	x	6	1.7*	-14	-1	-0.002	i
CCC(=O)Nc1ccc2c(c1)C(=O)N(C)C[C@@H](OC)[C@H](C)CN(C(=O)COC)[C@H](C)CO2	x	-1	1	0	2	-1	x	x
COc1cc(SC)ccc1C(=O)Nc1ccccc1	-11	5	-2	x	x	1	x	x
